ChEMBL document CHEMBL1123801, “Synthesis and antifungal activity of new 1-vinylimidazoles” (1987)
≈ marks a conversion by molar mass, not a printed value.

How the values were obtained:
Trichophyton rubrum [1] = test: Minimum inhibitory concentration against Trichophyton rubrum IFO 5807; type: functional
Method in brief: (§1)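 Agar dilution on Sabouraud's glucose agar. Inocula 1×10^6 cells/mL for the yeast strains (C. albicans IFO 1060, 1388) and 1×10^6 conidia/mL for the dermatophytes (T. mentagrophytes IFO 5809, 5810; T. rubrum IFO 5467, 5807). MIC in μg/mL, lowest value of duplicated experiments.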

Candida albicans [2] = test: Minimum inhibitory concentration against Candida albicans IFO 1060; type: functional; method in brief: as §1
Trichophyton benhamiae [3] = test: Minimum inhibitory concentration against Trichophyton mentagrophyte IFO 5809; type: functional; method in brief: as §1
Trichophyton benhamiae [4] = test: Minimum inhibitory concentration against Trichophyton mentagrophyte IFO 5810; type: functional; method in brief: as §1
Trichophyton rubrum [5] = test: Minimum inhibitory concentration against Trichophyton rubrum IFO 5467; type: functional; method in brief: as §1
Candida albicans [6] = test: Minimum inhibitory concentration against Candida albicans IFO 1388; type: functional; method in brief: as §1
[7] = (§2) Minimum inhibitory concentration against Trichophyton asteroides; type: functional; details: Trichophyton benhamiae
Method in brief: (§3)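 Broth microdilution in Sabouraud's glucose broth. Final inocula 1×10^5 cells/mL for the yeast (C. albicans) and 1×10^5 conidia/mL for the mold (A. fumigatus) and the dermatophyte (T. asteroides). MIC read as the fungistatic end point. Lowest value of duplicated experiments.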

Aspergillus fumigatus [8] = test: Minimum inhibitory concentration against Aspergillus fumigatus; type: functional; method in brief: as §3
Candida albicans [9] = test: Minimum inhibitory concentration (MIC) against Candida albicans; type: functional; method in brief: as §3
Trichophyton benhamiae [10] = test: Minimum inhibitory concentration against Trichophyton mentagrophytes IFO 5809; type: functional, Arthroderma benhamiae; method in brief: as §1
Aspergillus fumigatus [11] = test: Minimum inhibitory concentration (MIC) against Aspergillus fumigatus; type: functional; method in brief: as §3
Trichophyton benhamiae [12] = test: as §2; type: functional; method in brief: as §3
Trichophyton benhamiae [13] = test: Minimum inhibitory concentration against Trichophyton mentagrophytes IFO 5810; type: functional, Arthroderma benhamiae; method in brief: as §1
Trichophyton rubrum [14] = test: Minimum inhibitory concentration against Trichophyton rubrum IFO 5467
Candida albicans [15] = test: Inhibitory effect on pseudomycelium formation of candida albicans.; type: functional; details: read-out: MEC
Method in brief: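 C. albicans KE-2 (clinical isolate), final inoculum 1×10^6 yeast cells/mL in EMEM with 20% calf serum. Compounds serially diluted by the microtiter dilution system used for MICs. After incubation, wells Giemsa-stained (5% in phosphate buffer) and examined microscopically. MEC (μg/mL) = lowest concentration preventing typical pseudomycelium formation. Lowest value of duplicated experiments.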

Row | MIC (Trichophyton rubrum [1]) | MIC (Candida albicans [2]) | MIC (Trichophyton benhamiae [3]) | MIC (Trichophyton benhamiae [4]) | MIC (Trichophyton rubrum [5]) | MIC (Candida albicans [6]) | MIC [7] | MIC (Aspergillus fumigatus [8]) | MIC (Candida albicans [9]) | MIC (Trichophyton benhamiae [10]) | MIC (Aspergillus fumigatus [11]) | MIC (Trichophyton benhamiae [12]) | MIC (Trichophyton benhamiae [13]) | MIC (Trichophyton rubrum [14]) | Compound | minimal effective concentration (Candida albicans [15])
1 | 0.8 µg/mL (≈ 2.32 µM) | 6.3 µg/mL (≈ 18.3 µM) | 0.8 µg/mL (≈ 2.32 µM) | 0.4 µg/mL (≈ 1.16 µM) | 0.8 µg/mL (≈ 2.32 µM) | 12.5 µg/mL (≈ 36.2 µM) | – | – | – | – | – | – | – | – | Clc1ccccc1C(c1ccccc1)(c1ccccc1)n1ccnc1 [CLOTRIMAZOLE] | –
2 | – | – | – | – | – | – | > 100 µg/mL | > 100 µg/mL | > 100 µg/mL | – | – | – | – | – | CC(C)(n1ccnc1)n1ccnc1 | –
3 | 0.8 µg/mL (≈ 2.57 µM) | 12.5 µg/mL (≈ 40.2 µM) | – | – | – | 12.5 µg/mL (≈ 40.2 µM) | – | – | 6.2 µg/mL (≈ 19.9 µM) | 1.6 µg/mL (≈ 5.15 µM) | 3.1 µg/mL (≈ 9.97 µM) | 0.1 µg/mL (≈ 0.322 µM) | 1.6 µg/mL (≈ 5.15 µM) | 1.6 µg/mL (≈ 5.15 µM) | C=C(c1cc(Cl)ccc1OCc1ccccc1)n1ccnc1 | –
4 | – | – | – | – | – | – | – | – | 25 µg/mL (≈ 77 µM) | – | 0.4 µg/mL (≈ 1.23 µM) | 0.1 µg/mL (≈ 0.308 µM) | – | – | C=C(c1ccccc1OCCc1ccc(Cl)cc1)n1ccnc1 | 1.25 µg/mL
